Bioassay records deposited in PubChem by several laboratories.
Shown are actives, neighbours in structure and some others; about 6.3% of the full set was active somewhere.
M1 ag – M1 muscarinic receptor agonists, primary screen, CHO-M1 cells, Fluo-4 calcium, agonist mode; B-score at 10 µM; 64,000 compounds, 3% hits; AID 626, 2007; Fluo-4 calcium fluorescence; active compounds read high; Muscarinic acetylcholine receptor M1;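 active = fluorescence rise, raw or as B-score row- and column-corrected plate score, outside the 99.7% band of its plate's samples, either direction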
SF-1 act – activators of human SF-1, primary screen, cell-based, CHO-K1, Gal4-SF-1 LBD, luciferase luminescence; CHO-K1 Gal4-SF-1 LBD luciferase reporter; % increase over DMSO SF-1-specific signal; activation, % at 10 µM; 65,000 compounds, 1.9% hits; AID 522, 2006;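 active = activation above the mean activation of all tested compounds plus 3 SD, cut at about 50% in these data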
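material = CHO-K1 cells with Gal4–hSF-1 LBD chimera plus Gal4-driven luciferase | compound = 10 µM single point, 1% DMSO | incubation = 20 h compound exposure at 37 °C after 1 h cell settling | measured by = SteadyLite luciferase luminescence | evaluation = percent activation relative to DMSO median and mock-transfected background | control set = DMSO negative control and −SF1 background wells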
MT1-MMP txn act – MT1-MMP promoter reporter activation – cell-based, luciferase luminescence, primary screen; HT1080 MT1-MMP promoter luciferase reporter, overnight; active compounds read high; activation factor at 10 µM; 86,000 compounds, 0.16% hits;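 active = activation factor of at least 2 for MT1-MMP transcription at 10 µM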
RORA act – activators of orphan receptor RORA, primary screen, cell-based, luminescence. Nuclear receptor ROR-alpha (Homo sapiens), P35398. CHO-K1 Gal4-RORA LBD luciferase reporter; percent increase over mock-subtracted basal signal. activation, % at 10 µM. 65,000 compounds, 1.5% hits. AID 560, 2006;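 active = activation above the mean of all tested compounds plus 3 SD, cut at about 49% in these data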
Target sequence (P35398 whole entry, looked up, the tested form may be a part): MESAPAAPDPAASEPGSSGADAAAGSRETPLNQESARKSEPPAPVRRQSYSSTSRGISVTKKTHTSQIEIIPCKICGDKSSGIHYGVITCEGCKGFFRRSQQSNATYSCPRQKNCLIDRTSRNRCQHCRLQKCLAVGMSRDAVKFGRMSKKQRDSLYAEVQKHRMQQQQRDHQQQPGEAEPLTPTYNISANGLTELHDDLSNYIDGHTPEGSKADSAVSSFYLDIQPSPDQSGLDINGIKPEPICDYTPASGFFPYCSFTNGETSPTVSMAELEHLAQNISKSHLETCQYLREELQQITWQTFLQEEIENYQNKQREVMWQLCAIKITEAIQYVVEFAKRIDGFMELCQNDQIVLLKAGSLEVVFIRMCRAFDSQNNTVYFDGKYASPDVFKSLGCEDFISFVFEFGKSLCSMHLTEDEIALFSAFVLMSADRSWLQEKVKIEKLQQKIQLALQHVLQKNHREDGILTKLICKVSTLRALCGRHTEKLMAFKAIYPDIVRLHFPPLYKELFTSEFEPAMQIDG
M1 antagonist – antagonists of rat M1 muscarinic receptor; Muscarinic acetylcholine receptor M1 (Rattus norvegicus), P08482; CHO-M1 cells, Fluo-4 calcium, ACh EC80 antagonist mode; active compounds read low; B-score at 10 µM; 64,000 compounds, 3.4% hits; AID 628, 2007;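 active = calcium fluorescence response, raw or row-and-column corrected B-score, differing from the plate sample mean either way at a set confidence level, mostly lower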
M1 antag confirm – rat M1 muscarinic receptor antagonists, confirmation, CHO cells, Fluo-4 calcium, duplicate; shares compounds with M1 antagonist; ACh EC80 antagonism; active compounds read low; calcium response (max-min fluorescence) at 10 µM; 1,700 compounds, 43% hits; AID 677, 2007;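 active = calcium response below the same-plate mean of wells given acetylcholine alone at its 80%-effect dose, minus 3 SD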
mGluR4 antag – human mGluR4 response to M1 antagonist hits, M1 allosteric modulator project, cell-based, antagonist mode, secondary assay 1 | shares compounds with M1 antagonist | CHO-mGluR4 calcium flux, Fluo-4 fluorescence, glutamate EC80; active compounds read low | fluorescence response (max-min) at 10 µM | 1,700 compounds, 0.9% hits;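 active = fluorescence response below the plate's average for near-maximal glutamate wells, less 3 SD of those wells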;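 note: raw unnormalized fluorescence span taken in the window right after glutamate addition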
Each line names hits and unclear results; the compound was inactive in the other large screens (follow-up assays come after a bar, where shown).

Cc1ccc(NC(=O)c2c(-c3c(F)cccc3Cl)noc2C)cc1F	M1 antagonist -14 | M1 antag confirm inactive | mGluR4 antag inactive
Cc1ccc(Nc2nc(N)nc(CN3CCN(Cc4ccc5c(c4)OCO5)CC3)n2)cc1	M1 antagonist -3.5 | M1 antag confirm inactive | mGluR4 antag inactive
O=c1c(-c2ccc(Br)cc2)coc2c(CN3CCOCC3)c(O)ccc12	none
CCOC(=O)N1CCC(NC2CCCCCCC2)CC1	M1 antagonist -11 | M1 antag confirm 100 | mGluR4 antag inactive
COc1ccc(N2CC(C(=O)NCCCN3CCOCC3)CC2=O)cc1 (configuration not stated)	none
COc1cccc(S(=O)(=O)Nc2ccc(C(=O)N3CCN(C(=O)c4ccco4)CC3)cc2)c1	none
Oc1ccc(Cl)cc1-c1cc(-c2ccco2)[nH]n1	none (no result: M1 ag, SF-1 act, RORA act, M1 antagonist)
Cc1ccc(Cl)cc1N(CC(=O)N1CCCCCC1)S(C)(=O)=O	M1 antagonist -2.9 | M1 antag confirm inactive | mGluR4 antag inactive
COC(=O)[C@@]1(Cc2ccc(F)cc2)[C@H]2c3cc(C(=O)N(C)C)n(Cc4ccc(C(F)(F)F)nc4)c3C[C@H]2CN1C(=O)c1ccccc1	none (no result: M1 ag, SF-1 act, RORA act, M1 antagonist)
CCCCC(c1nnnn1Cc1ccco1)N1CCN(c2nc3ccccc3s2)CC1 (configuration not stated)	M1 antagonist -3.3 | M1 antag confirm inactive | mGluR4 antag inactive
CC1CCCCN1C(=O)CSc1nnc(-c2c[nH]c3ccccc23)o1 (configuration not stated)	none
CC1CCCN(c2nc3ccccc3nc2C(C#N)S(=O)(=O)c2ccccc2)C1 (configuration not stated)	none
CN(C)c1nc2c(c(=O)[nH]c(=O)n2C)n1Cc1ccccc1Br	M1 antagonist -2.9 | M1 antag confirm inactive | mGluR4 antag inactive
O=C(NCC12CC3CC(CC(C3)C1)C2)c1cc2n(n1)C(C(F)(F)F)CC(c1ccco1)N2 (configuration not stated)	none
CCOC(=O)c1ccccc1OCc1cc(/C=N/n2cncn2)ccc1OC	none
O=C(CCn1c(=O)oc2ccccc21)N1CCc2ccccc21	none
CCCCNC(=O)c1ccccc1C(=O)NCCCC	M1 antagonist -3.9 | M1 antag confirm inactive | mGluR4 antag inactive
CCC(=O)N1CCc2cc(OC)c(OC)cc2C1COc1ccc(C(=O)OC)cc1 (configuration not stated)	none
COc1ccc(OC)c(C(c2nnnn2CCc2ccccc2)N2CCC(C(N)=O)CC2)c1 (configuration not stated)	none
CCCCOc1ccc(CN2CCC(O)CC2)cc1	M1 antagonist -2.2 | M1 antag confirm inactive | mGluR4 antag inactive
Cc1ccc(NC(=O)CN(C)S(=O)(=O)c2cccc3nsnc23)cc1C	M1 antagonist -3.1 | M1 antag confirm inactive | mGluR4 antag inactive
CN1CCc2c(sc3ncn4nc(-c5ccccc5O)nc4c23)C1	M1 antagonist -3.7 (no result: MT1-MMP txn act) | M1 antag confirm 353 | mGluR4 antag inactive
O=C(Nc1sccc1C(=O)N1CCOCC1)c1cccnc1	M1 antagonist -5.1 | M1 antag confirm inactive | mGluR4 antag inactive
Cc1cc2nc(SCCN3CCCC3)[nH]c2cc1C	M1 antagonist -1.9 | M1 antag confirm inactive | mGluR4 antag inactive
Cc1cc(OCC(=O)Nc2ccc(S(=O)(=O)N3CCN(C)CC3)cc2)cc(C)c1Cl	M1 antagonist -1.7 | M1 antag confirm 377 | mGluR4 antag inactive
CCOc1cc(-c2noc(-c3cccnc3)n2)ccc1OC	none
COC(=O)c1ccc(OCCOc2ccccc2)cc1	none (no result: M1 ag, SF-1 act, RORA act, M1 antagonist)
CCN(CC)c1ccc(C2C(C(=O)OCCOC(C)C)=C(C)NC3=C2C(=O)CCC3)cc1 (configuration not stated)	M1 antagonist -11 | M1 antag confirm 144 | mGluR4 antag inactive
